Source: ChEMBL document CHEMBL1121454, “Alkylating nucleosides. 4. Synthesis and cytostatic activity of chloro- and iodomethylpyrazole nucleosides” (1980)
Values after ≈ are worked out from the molar mass of the structure shown. One block for each molecule: values may come before it.

How the values were obtained:
Format in all cases: functional
[1] = tested on: HeLa; test: Cytostatic activity against HeLa cells; settings: Homo sapiens, read-out: ED50 (the source's name)
Outline: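 HeLa cells at 10⁵ cells/mL in minimal Eagle's medium with 10% fetal calf serum, left 2–3 h at 37 °C in Leighton tubes to attach. Compound added as suspension in sterile saline with 0.05% Tween 80, 10% of final volume. Incubated 72 h at 37 °C. Growth from cell protein by Oyama–Eagle colorimetry; ED50 in μg/mL. 6-Mercaptopurine positive control.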

[2] = tested on: Mus musculus; test: Percent increase in median survival time of treated mice compared with controls at 50 mg/kg
Outline: (§1)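 Ehrlich carcinoma ascites in female ICR Swiss mice (19–22 g), about 5 × 10⁵ cells ip, per NCI protocols 1100/1200. From 24 h after implant, nine daily ip doses in saline with 0.05% Tween 80 (0.4 mL). Groups of 7 treated and 30 controls; 5-fluorouracil 20 (mg/kg)/injection as positive control. T/C × 100 taken from median survival time against controls; evaluation on day 30.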

[3] = tested on: Mus musculus; test: Number of cures on day 30 in mice bearing ECA tumor at 12.5 mg/kg
Outline: (§2)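 Ehrlich ascites carcinoma, about 5 × 10⁵ cells ip from a 7-day donor, in female ICR Swiss mice of 19–22 g. Nine ip doses at 24-h intervals from 24 h post-implant, in saline with 0.05% Tween 80, 0.4 mL. Groups of 7 treated, 30 controls; NCI protocols 1100/1200. Cures are survivors on day 30. 5-Fluorouracil 20 mg/kg/injection reference.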

[4] = tested on: Mus musculus; test: Number of cures on day 30 in mice bearing ECA tumor at 50 mg/kg; outline: as §2
[5] = tested on: Mus musculus; test: Percent increase in median survival time of treated mice compared with controls at 12.5 mg/kg; outline: as §1
[6] = tested on: Mus musculus; test: Percent increase in median survival time of treated mice compared with controls at 25 mg/kg; outline: as §1
[7] = tested on: Mus musculus; test: Number of survivors on day 5 to that of number(7) of mice at 12.5 mg/kg ip in mice bearing ECA tumor was determined; settings: route intraperitoneal
Outline: (§3)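 Female ICR Swiss mice (19–22 g) given about 5 × 10⁵ Ehrlich ascites carcinoma cells ip from a 7-day donor tumour. Starting 24 h later, nine ip doses at 24-h intervals, suspended in 0.9% NaCl with 0.05% Tween 80, 0.4 mL per injection. Groups of 7 treated and 30 controls. Read-out is survivors on day 5 over mice started.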

[8] = tested on: Mus musculus; test: Number of survivors on day 5 to that of number(7) of mice at 25 mg/kg ip in mice bearing ECA tumor was determined; settings: route intraperitoneal; outline: as §3
[9] = tested on: Mus musculus; test: Number of survivors on day 5 to that of number(7) of mice at 50 mg/kg ip in mice bearing ECA tumor was determined; settings: route intraperitoneal; outline: as §3
[10] = tested on: Mus musculus; test: Difference in weight on day 5 in mice bearing ECA tumor at 12.5 mg/kg
Outline: (§4)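 Female ICR Swiss mice, 19–22 g, given about 5 × 10⁵ Ehrlich ascites cells ip from a 7-day donor. Starting 24 h later, nine daily ip doses suspended in 0.9% NaCl with 0.05% Tween 80, 0.4 mL. Groups of 7 treated, 30 controls, per NCI protocols 1100/1200. Value is weight difference (g) between test and control animals.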

[11] = tested on: Mus musculus; test: Difference in weight on day 5 in mice bearing ECA tumor at 25 mg/kg; outline: as §4
[12] = tested on: Mus musculus; test: Difference in weight on day 5 in mice bearing ECA tumor at 50 mg/kg; outline: as §4
[13] = tested on: Mus musculus; test: Number of cures on day 30 in mice bearing ECA tumor at 25 mg/kg; outline: as §2

SMILES: CCOC(=O)c1cc(CCl)[nH]n1
- EC50 [1]: > 100 µg/mL

SMILES: NC(=O)c1cc(CCl)[nH]n1
- EC50 [1]: > 100 µg/mL

- EC50 [1]: 26 µg/mL (≈ 62.2 µM)
SMILES: CC(=O)OC[C@H]1O[C@@H](n2nc(CCl)cc2C(N)=O)[C@H](OC(C)=O)[C@@H]1OC(C)=O

- EC50 [1]: 32 µg/mL (≈ 71.6 µM)
SMILES: CCOC(=O)c1cc(CCl)nn1[C@@H]1O[C@H](COC(C)=O)[C@@H](OC(C)=O)[C@H]1OC(C)=O

- EC50 [1]: 12 µg/mL (≈ 28.7 µM)
SMILES: CC(=O)OC[C@H]1O[C@@H](n2nc(C(N)=O)cc2CCl)[C@H](OC(C)=O)[C@@H]1OC(C)=O

SMILES: CC(=O)OC[C@H]1O[C@@H](n2nc(C(N)=O)cc2CI)[C@H](OC(C)=O)[C@@H]1OC(C)=O
- EC50 [1]: 2 µg/mL (≈ 3.93 µM)
- T/C [2]: 100%
- Cures [3]: 2
- Cures [4]: 1
- T/C [5]: 121%
- T/C [6]: 141%
- Survivors [7]: 7
- Survivors [8]: 7
- Survivors [9]: 7
- Weight difference [10]: 0.3
- Weight difference [11]: -0.25
- Weight difference [12]: -0.5
- Cures [13]: 4

- EC50 [1]: 5.5 µg/mL (≈ 10.2 µM)
SMILES: CCOC(=O)c1cc(CI)nn1[C@@H]1O[C@H](COC(C)=O)[C@@H](OC(C)=O)[C@H]1OC(C)=O

SMILES: CC(=O)OC[C@H]1O[C@@H](n2nc(CI)cc2C(N)=O)[C@H](OC(C)=O)[C@@H]1OC(C)=O
- EC50 [1]: 1.5 µg/mL (≈ 2.95 µM)
- T/C % [2]: 63%
- Cures [3]: 2
- T/C [5]: 131%
- T/C [6]: 158%
- Survivors [7]: 7
- Survivors [8]: 7
- Survivors [9]: 7
- Weight difference [10]: -0.6
- Weight difference [11]: -0.4
- Weight difference [12]: -0.6
- Cures [13]: 4

- EC50 [1]: 40 µg/mL (≈ 77.1 µM)
SMILES: CCOC(=O)c1cc(CCl)nn1C1O[C@@H](COC(C)=O)[C@H](OC(C)=O)[C@@H](OC(C)=O)[C@@H]1OC(C)=O (some centres not stated)

SMILES: CCOC(=O)c1cc(CI)[nH]n1
- EC50 [1]: > 100 µg/mL

- EC50 [1]: 18 µg/mL (≈ 36.7 µM)
SMILES: CC(=O)OC[C@@H]1OC(n2nc(CCl)cc2C(N)=O)[C@@H](OC(C)=O)[C@H](OC(C)=O)[C@H]1OC(C)=O (some centres not stated)

SMILES: NC(=O)c1cc(CI)[nH]n1
- EC50 [1]: > 100 µg/mL

- EC50 [1]: 12 µg/mL (≈ 24.5 µM)
SMILES: CC(=O)OC[C@H]1OC(n2nc(CCl)cc2C(N)=O)[C@H](OC(C)=O)[C@@H](OC(C)=O)[C@@H]1OC(C)=O (some centres not stated)

- EC50 [1]: > 100 µg/mL
SMILES: CCOC(=O)c1cc(CCl)nn1C1O[C@H](COC(C)=O)[C@@H](OC(C)=O)[C@H](OC(C)=O)[C@H]1OC(C)=O (some centres not stated)

- EC50 [1]: 2.5 µg/mL (≈ 4.1 µM)
SMILES: CCOC(=O)c1cc(CI)nn1C1O[C@@H](COC(C)=O)[C@H](OC(C)=O)[C@@H](OC(C)=O)[C@@H]1OC(C)=O (some centres not stated)

SMILES: CC(=O)OC[C@@H]1OC(n2nc(CI)cc2C(N)=O)[C@@H](OC(C)=O)[C@H](OC(C)=O)[C@H]1OC(C)=O (some centres not stated)
- EC50 [1]: 2 µg/mL (≈ 3.44 µM)
- T/C [2]: 176%
- Cures [4]: 4
- T/C [6]: 105%
- Survivors [8]: 7
- Survivors [9]: 7
- Weight difference [11]: -0.1
- Weight difference [12]: -0.3
- Cures [13]: 1
